# Assay outcomes as filed in PubChem.
# Sampled rows, rich in hits. Any-hit rate of the full collection: about 3.7%.
# KCNK9 inh-1 = human KCNK9 channel inhibition; Q9NPC2; HEK293 KCNK9, FluxOR thallium flux fluorescence; hits give low values; B-score at 10 µM; actives 1.2% (n = 310,000); AID 488922;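 active = ratio B-score over 3 SD below the library mean, with starting fluorescence within 5 SD of its mean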;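 note: negative B-score means less thallium flux so channel inhibition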
# KCNQ1 block = blocks the human KCNQ1 potassium channel; P51787; CHO-K1 KCNQ1, FluxOR thallium flux fluorescence; hits give high values; B-score at 10 µM; actives 1.3% (n = 310,000); AID 2642;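 active = compounds whose thallium flux B-score, printed positive for inhibition, exceeds three library SD while starting fluorescence stays within three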;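 note: channel opened by potassium depolarization with thallium stimulus after 20 min compound exposure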
# KCNQ1 pot = human KCNQ1 channel potentiation or activation. P51787. CHO-K1 KCNQ1, thallium flux FluxOR fluorescence; hits give high values. B-score at 10 µM. actives 0.35% (n = 310,000);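 active = fluorescence ratio B-score, a plate-corrected score, at least three library SD, with initial intensity B-score within 5 SD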
#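 System: Stable KCNQ1 CHO-K1 line | Incubation: 90 min dye loading and 20 min compound exposure, both at room temperature | Measure: Ratio B score | Medium: Assay buffer for compound exposure, DMSO matched across wells | Compound dosing: Single-concentration screen | Probe or stimulus: K+/Tl+ depolarizing stimulus | Measured by: Kinetic FluxOR fluorescence, 10 s baseline plus 110 s post-stimulus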
# Kir21 inh = Kir2.1 (mouse) channel inhibition; P35561; HEK293-Kir2.1, FluxOR thallium flux fluorescence; hits give low values; B-score at 10 µM; actives 0.85% (n = 310,000); AID 1672;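 active = fluorescence ratio B-score at or below minus 3 SD of library scores, with starting-brightness B-score within 2 SD, cut at about -4.2 in these data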;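 note: channel flux triggered by added potassium and thallium sulfate stimulus; B-score of peak minus minimum fluorescence over baseline after thallium stimulus; more negative B-score means stronger Kir2.1 block with less thallium influx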
# Target sequence (P35561 whole entry, looked up): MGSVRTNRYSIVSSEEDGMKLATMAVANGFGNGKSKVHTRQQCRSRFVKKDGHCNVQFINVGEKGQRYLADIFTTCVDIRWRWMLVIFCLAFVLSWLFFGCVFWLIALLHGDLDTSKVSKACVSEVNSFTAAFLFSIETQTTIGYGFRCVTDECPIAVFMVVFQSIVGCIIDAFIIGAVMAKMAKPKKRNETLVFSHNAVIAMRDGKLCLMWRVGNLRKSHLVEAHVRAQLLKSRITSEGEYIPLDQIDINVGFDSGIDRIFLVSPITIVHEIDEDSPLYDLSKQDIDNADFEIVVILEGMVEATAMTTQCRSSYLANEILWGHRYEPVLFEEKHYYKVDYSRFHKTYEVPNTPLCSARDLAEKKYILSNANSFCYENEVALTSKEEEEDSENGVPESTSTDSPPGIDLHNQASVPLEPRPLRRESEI
# hERG protect = shields human hERG channel from block by proarrhythmic agents; actives 0.51% (n = 310,000); Q12809; activation (rescue from dofetilide block), less the hit threshold, % at 10 µM; CHO-hERG, FluxOR thallium flux, dofetilide IC70 present;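 active = activation above the mean of controls blocked by dofetilide plus 5 SD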;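 note: thallium influx through hERG after potassium depolarization seen as dye fluorescence rise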
# KCNK3 block = human KCNK3 channel inhibition, primary screen; O14649; CHO-KCNK3 thallium flux, FluxOR fluorescence; hits give low values; B-score at 10 µM; actives 0.84% (n = 340,000); AID 602410;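 active = B-score under library mean minus 4 SD, starting fluorescence ratio at most library mean plus 5 SD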;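 note: more negative B-score means stronger inhibition of thallium flux through KCNK3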
# hERG inh = hERG (human) inhibition as Kir2.1 counter-screen; hERG-expressing cells, thallium flux; actives 20% (n = 320); shares compounds with Kir21 inh; inhibition, % at 10 µM;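 note: host cells are CHO cells stably expressing hERG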
# KCNK9 inh-2 = selectivity of Kir2.1 inhibitors: effect on human KCNK9. shares compounds with Kir21 inh. KCNK9-expressing cells, ion flux inhibition. inhibition, % at 10 µM. actives 5% (n = 320)
# Kir21 ephys inh = mouse Kir2.1 inward rectifier channel inhibition; actives 71% (n = 320); Kir2.1 cells, automated patch-clamp current inhibition; inhibition, % at 25 µM; AID 463252; shares compounds with Kir21 inh
# The depositor's hits bear a star; i = inactive; x = no result given. Unless noted, the rule behind the calls is not given here.
SMILES,KCNK9 inh-1,KCNQ1 block,KCNQ1 pot,Kir21 inh,hERG protect,KCNK3 block,hERG inh,KCNK9 inh-2,Kir21 ephys inh
C=CCNc1nc(-c2cc3ccccc3o2)cs1,i,i,i,-0.28,-3.8,i,x,x,x
COc1cc(NC(=O)Nc2cccc([N+](=O)[O-])c2)cc(OC)c1,i,i,i,-0.34,-4.7,i,x,x,x
OC(CNCCc1ccccc1)c1ccccc1 (centres undefined),i,i,i,-9.65*,-1.3,i,i,i,49.8%*
C#Cc1ccc([C@@H]2C=C(C(=O)NCc3nc4ccccc4[nH]3)O[C@H](OCC)[C@H]2CCCO)cc1,i,i,i,-0.47,-13.5,i,x,x,x
CC1(c2ccccc2)NC(=O)N(CC(=O)Nc2ccc3c(c2)OCO3)C1=O (centres undefined),i,i,i,0.21,-10.0,i,x,x,x
CN(C)CCN(Cc1ccccc1)C(=O)[C@H](Cc1ccccc1)N1C(=O)c2ccccc2C1=O,i,i,i,-6.05*,-7.5,i,i,i,i
CCCN(CCC)S(=O)(=O)c1ccc(Cl)c(OC)c1,i,i,i,-6.22*,-2.4,i,i,i,32.3%*
CC(C)(C)OC(=O)NCCc1nnc(SCc2ccc(Cl)cc2Cl)o1,i,i,i,-8.94*,-15.8,i,i,i,47.7%*
Cc1cc(C)c(OCCCCN(C)Cc2ccccc2)c(C)c1,i,i,i,-7.79*,-11.5,i,i,i,36.3%*
CCNC(=S)/N=C(/Nc1ccccc1)Nc1nc(C)cc(C)n1,i,i,i,2.49,-7.7,i,i,i,i
O=C1CCSc2ccc(Cl)cc2N1Cc1ccccc1,i,i,i,-1.47,-5.4,i,x,x,x
CCn1c(COc2ccc(C)cc2)nnc1SCc1ccc(C#N)cc1,i,i,i,-7.91*,-13.3,i,i,i,7.3%*
Cc1ncsc1C(=O)N1N=C2/C(=C/c3ccc(N4CCOCC4)cc3)CCCC2C1c1ccc(N2CCOCC2)cc1 (centres undefined),i,i,i,0.38,-12.5,i,x,x,x
CCN(c1cccc(C)c1)S(=O)(=O)c1ccc2c(c1)NC(=O)CS2,i,i,i,-5.88*,-9.0,i,i,i,i
CCOc1nc(C)cc(C)c1S(=O)(=O)c1cccc(Cl)c1,i,i,i,-8.22*,-3.3,i,i,i,35.8%*
Cc1c(Br)cc(C(=O)OC2CCN(C)CC2)c(C)c1C,i,i,i,-10.1*,-11.5,i,i,i,45.4%*
COc1ccccc1/C=C(\NC(=O)c1ccccc1)C(=O)NCc1ccco1,i,i,i,3.92,-3.5,i,i,i,i
COc1ccc(CCNC(=O)C(C)SCc2ccccc2)cc1 (centres undefined),i,i,i,-7.49*,-10.3,i,i,i,56.0%*
Cn1c(=O)c2nc(-c3ccccc3)c(-c3ccccc3)nc2n(C)c1=O,i,i,i,-0.2,-4.3,i,x,x,x
COc1ccc(CN2CCCN(S(=O)(=O)c3ccc(Br)cc3)CC2)cc1,i,i,i,-6.78*,-11.3,i,67.0%*,i,31.2%*
CCCCN1C(=N)N([C@@H](CCC)CN2CCC[C@H]2CN2C(N)=NC[C@H]2C(C)C)C[C@H]1[C@H](C)CC,x,x,x,x,x,i,x,x,x
O=C(CCn1c(=S)oc2ccccc21)Nc1ccccc1Br,i,i,i,0.02,2.1,i,x,x,x
CCS(=O)(=O)N1CCC(NC(=O)C(Cc2cc(OC)ccc2OC)NC(C)=O)CC1 (centres undefined),i,i,i,1.87,-15.5,i,i,i,i
CCOc1cccc(CNCc2cccnc2)c1OCc1ccccc1,i,i,i,-7.5*,-0.9,i,i,i,40.4%*
COc1ccc(C/C(C)=N\NC(=O)c2cn(C)c3ccccc23)cc1OC,i,i,i,0.94,-11.3,i,x,x,x
SMILES,KCNK9 inh-1,KCNQ1 block,KCNQ1 pot,Kir21 inh,hERG protect,KCNK3 block,hERG inh,KCNK9 inh-2,Kir21 ephys inh
CNS(=O)(=O)c1cccc(C(=O)OCc2cc(=O)n3cc(Br)ccc3n2)c1,i,i,i,0.36,-13.7,i,x,x,x
Cc1cccc(NC(=S)NNC(=O)c2csc3c2CCCC3)c1,i,i,i,-0.3,-9.2,i,x,x,x
Cc1cc(C)c(S(=O)(=O)c2cccc(Cl)c2)c(Cl)n1,i,i,i,-0.36,-9.3,i,x,x,x
O=C(CSC1=Nc2ccccc2C2CC=NN12)Nc1ccc2c(c1)OCO2 (centres undefined),x,x,x,x,x,i,x,x,x
COc1ccc(CN(C)CC2CCCN(CCc3ccc(F)cc3)C2)cc1OC (centres undefined),i,i,i,-6.23*,-2.6,i,i,i,22.3%*
CC1=CC(C)(C)N(C(=O)CSc2nnc(C)s2)c2ccc(C)cc21,i,i,i,-7.09*,-6.3,i,i,i,8.3%*
COC(=O)c1cc([N+](=O)[O-])c(-n2cncn2)c([N+](=O)[O-])c1,i,i,i,-7.7*,-16.0,i,i,i,i
CCCCN(C(=O)c1nn(C)c(=O)c2ccccc12)c1c(N)n(CC(C)C)c(=O)[nH]c1=O,x,x,x,x,x,i,x,x,x
O=S(=O)(c1ccc(F)cc1)N1CCCc2ccccc21,i,i,i,-5.99*,-6.2,x,i,i,19.2%*
CCOC(=O)c1cccc(Nc2ncnc3ccc(C)cc23)c1,i,i,i,-6.05*,-10.2,i,i,i,32.4%*
CCOc1ccc(-c2nc(CSCC(=O)NC3CC3)c(C)o2)cc1,i,i,i,0.42,-5.7,i,x,x,x
COc1ccccc1OCC(=O)N(Cc1nc(-c2ccc(Cl)cc2)no1)C(C)C,i,i,i,-0.5,-8.2,i,x,x,x
CC(C)c1ccc(C(C)NCCS(=O)(=O)c2ccc(Cl)cc2)cc1 (centres undefined),i,i,i,-8.04*,-15.2,i,i,i,5.1%*
COc1ccc(CN(C)CC(O)COC(c2ccc(OC)cc2)c2ccc(OC)cc2)cc1 (centres undefined),i,i,i,-8.66*,-17.3,i,75.0%*,i,i
Cc1nn(Cc2ccccc2)c(C)c1NC(=O)CSc1nc2sc3c(c2c(=O)n1C)CCC3,i,i,i,-0.12,-10.2,x,x,x,x
